First the molecules themselves.
B1: DAXX Helical Bundle domain (DHB_(DAXX), residues 55-144 hDAXX) (domain or fragment, human, UniProt Q9UER7 55-144, looked up)
chain: GKKCYKLENEKLFEEFLELCKMQTADHPEVVPFLYNRQQRAHSLFLASAEFCNILSRVLSRARSRPAKLYVYINELCTVLKAHSAKKKLN
B2: DAXX Interacting Domain of ATRX (DID_(ATRX), residues 1190-1325 hATRX) (domain or fragment, human, UniProt P46100 1190-1325, looked up)
chain: RTSTKRKQADITSSSSSDIEDDDQNSIGEGSSDEQKIKPVTENLVLSSHTGFCQSSGDEALSKSVPVTVDDDDDDNDPENRIAKKMLLEEIKANLSSDEDGSSDDEPEEGKKRTGKQNEENPGDEEAKNQVNSESD

Series [1] can be described thus: Solubility limit of stitched peptides. The series is classed as physicochemical. Conditions: peptides synthesized with an N-terminal FAM moiety; method not described.
For a further series, the system named is HCT116 cells. Briefly: Lactate dehydrogenase. It counts as cell-based. Conditions: chloroalkane versions, 2% serum, 4 and 24 h. An outline of the steps:
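HCT116 cells were seeded at 5000 per well in DMEM/10% FCS for 24 h, then switched to medium with 2% FCS. They were given titrated peptide (up to 50 μM; 1% v/v DMSO final) for 4 or 24 h, with 1% DMSO-only controls. Released LDH was measured by colorimetric kit and normalised to 0.1% Triton X-100 lysis. Mean of three independent measurements ± 1 SD.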

In series [2] the target is T1, DHBDAXX (residues 55-144 hDAXX) (Homo sapiens, UniProt Q9UER7).
T1 sequence (Q9UER7 55-144): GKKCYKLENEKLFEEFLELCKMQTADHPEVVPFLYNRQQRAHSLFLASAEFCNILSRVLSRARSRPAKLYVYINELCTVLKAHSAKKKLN
Briefly: Fluorescence polarisation saturation binding of FAM-labelled peptide to DHBDAXX. Conditions: fluorescence anisotropy Kd. In general terms: Fluorescence polarisation rises when a labelled molecule tumbles more slowly, as on binding a larger partner.

For series [3], the target named is B1. Briefly: ITC. For orientation: In ITC the heat of successive injections is recorded.
Series [4] deals with B2. Briefly: fluorescence polarisation.
Series [5] deals with B2. Briefly: ITC.
In series [6] the target is T1, DHBDAXX (residues 55-144 hDAXX). Conditions: read-out: Kd (competitive binding affinity); competitive displacement of FAM-SPEP7 from DHBDAXX.
Series [7] shares this target. Briefly: Isothermal titration calorimetry. The series is classed as binding. Particulars: ITC, 25 °C, ATRX fragments (Table 1), no unit in table.

In brackets after ≈: the same amount, converted by molar mass.

Broadly, the Kd is the equilibrium constant for the complex coming apart.

For the molecule `CC[C@H](C)[C@@H]1NC(=O)[C@H](CCC(=O)O)NC(=O)[C@H](C)NC(=O)[C@H](CC(C)C)NC(=O)[C@H](CC(C)C)NC(=O)C2(CCCC=CCCCCCC[C@@](C)(C(=O)N[C@@H](CC(N)=O)C(=O)N[C@@H](CC(C)C)C(=O)N[C@@H](CO)C(N)=O)NC(=O)[C@H](CCCCN)NC1=O)CCCC=CCCC[C@](C)(NC(=O)[C@H](CCCNC(=N)N)NC(=O)[C@H](CC(N)=O)NC(=O)[C@H](CCC(=O)O)NC(=O)[C@@H]1CCCN1C(=O)[C@H](CC(=O)O)NC(=O)[C@H](CC(N)=O)NC(=O)[C@@H](N)CC(=O)O)C(=O)N[C@@H](C)C(=O)N[C@@H](CCCCN)C(=O)N[C@@H](CCCCN)C(=O)N2` (some centres unmarked) [STPEP2], in series [1], the solubility limit was 11 µM (≈ 28.9 µg/mL). Further, the “cellular toxicity (LDH release)” value with HCT116 cells is recorded as “no significant cellular toxicity”.

In series [1], `CC[C@H](C)[C@@H]1NC(=O)[C@H](CCC(=O)O)NC(=O)[C@H](C)NC(=O)[C@H](CC(C)C)NC(=O)[C@H](CC(C)C)NC(=O)[C@H](C)NC(=O)C2(CCCC=CCCCCCC[C@@](C)(C(=O)N[C@@H](C)C(=O)N[C@@H](CC(N)=O)C(=O)N[C@@H](CC(C)C)C(=O)N[C@@H](CO)C(N)=O)NC1=O)CCCC=CCCC[C@](C)(NC(=O)[C@H](CC(N)=O)NC(=O)[C@H](CCC(=O)O)NC(=O)[C@@H]1CCCN1C(=O)[C@@H](N)CC(N)=O)C(=O)N[C@@H]([C@@H](C)CC)C(=O)N[C@@H](C)C(=O)N[C@@H](CCCCN)C(=O)N2` (some centres unmarked) [STPEP7] gave a solubility limit of 49 µM (≈ 110 µg/mL). Moreover, the “fold decrease in binding compared to FAM-SPEP7” value in series [2] is recorded as around 7 fold. Besides, in the series with HCT116 cells, the “cellular toxicity (LDH release)” value is reported as “no significant cellular toxicity”.

In series [3], PVTVDDDDDDNDPENRIAKKMLLEEIKANL (peptide, UniProt P46100 1255-1284, looked up) [ATRX (1255–1284) peptide] showed a dH of -10.6 kcal/mol.

PENRIAKKMLLEEIKANL (peptide, UniProt P46100 1267-1284, looked up) [ATRX (1267–1284) peptide] had a dH in series [3] of -9.3 kcal/mol.

DDNDPENRIAKKMLLEEIKANLSSDEDG (peptide, UniProt P46100 1263-1290, looked up) [ATRX (1263–1290) peptide] gave a dH in series [3] of -13.4 kcal/mol.

Regarding NDPENRIAKKMLLEEIKANLSSDEDG (peptide, UniProt P46100 1265-1290, looked up) [ATRX (1265–1290) peptide], in series [3], the dH is -13.3 kcal/mol.

For PENRIAKKMLLEEIKANLSSDEDG (peptide, UniProt P46100 1267-1290, looked up) [ATRX (1267–1290) peptide], in series [3], the dH is -11.9 kcal/mol.

Regarding B1, the equilibrium dissociation constant (Kd) came to 193 nM in series [4] and 80 nM in series [5].

With B2, the dH in series [3] is -11.7 kcal/mol.

B3: DIDATRX: DAXX Interacting Domain of ATRX, residues 1190–1325 hATRX, recombinant (protein)
chain: RTSTKRKQADITSSSSSDIEDDDQNSIGEGSSDEQKIKPVTENLVLSSHTGFCQSSGDEALSKSVPVTVDDDDDDNDPENRIAKKMLLEEIKANLSSDEDGSSDDEPEEGKKRTGKQNEENPGDEEAKNQVNSESD
modifications: left off: His6, N-terminal, state not stated
B3: the dissociation constant Kd in series [6] was determined as 193 nM. In addition, in series [7], the ΔG is recorded as −9.69 and the “−TΔS” value came to 2.06. In addition, the ΔH in series [7] (error in parentheses) is −11.7 (0.10).

On to DDDDNDPENRIAKKMLLEEIKANLSSDEDG (peptide, UniProt P46100 1261-1290, looked up) [ATRX (1261–1290) peptide], for which the dH in series [3] was -13.8 kcal/mol.

Turning to PVTVDDDDDDNDPENRIAKKMLLEEIKANLSSDED (peptide, UniProt P46100 1255-1289, looked up) [ATRX (1255–1289) peptide], in series [3], the dH is -12.2 kcal/mol.

With DNDPENRIAKKMLLEEIKANLS (peptide, UniProt P46100 1264-1285, looked up) [PEP_(ATRX), peptide fragment of ATRX (1264–1285)], in series [3], the dH was -13.3 kcal/mol.

Values taken from publication PMC10685803 (RSC Chemical Biology, 2023).
